The source made the active and inactive calls. No cut-off for these calls is given here.
Tests used:
A2780 = assay: Cytotoxicity against human A2780 cells by MTT assay; format: functional, cell-based
Bel-7402 = assay: Cytotoxicity against human Bel7402 cells by MTT assay; format: functional, cell-based
A549 = assay: Cytotoxicity against human A549 cells by MTT assay; format: functional, cell-based
Homo sapiens = organism: Homo sapiens; assay: Cytotoxicity against human […] cells by MTT assay; format: functional, cell-based
HCT-116 = assay: Cytotoxicity against human HCT116 cells by MTT assay; format: functional, cell-based
HCT-8 = assay: Cytotoxicity against human HCT8 cells by MTT assay; format: functional, cell-based
BV-2 [1] = assay: Antiinflammatory activity against mouse BV2 cells assessed as inhibition of LPS-induced nitric oxide production at 1 uM after 24 hrs by griess assay relative to control; format: functional; conditions: BV-2, 24 h
Outline: (§1)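 BV2 cells preincubated 24 h, then exposed to compounds and stimulated with LPS (E. coli 055:B5) for 24 h. Supernatant mixed with equal volume Griess reagent, 5 min at room temperature in the dark; absorbance read at 540 nm for NO. Curcumin as positive control.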

BV-2 [2] = assay: Antiinflammatory activity against mouse BV2 cells assessed as inhibition of LPS-induced nitric oxide production after 24 hrs by griess assay; format: functional, cell-based; conditions: BV-2, 24 h; outline: as §1

Row | IC50 (BV-2 [2]) | SMILES | Activity (A2780) | Activity (Bel-7402) | Activity (A549) | Activity (Homo sapiens) | Activity (HCT-116) | Activity (HCT-8) | inhibition at 1 µM (BV-2 [1])
1 |  | C=C(C)[C@@H]1C[C@@]2(C)C(=CC1=O)[C@@H]1O[C@@H]1[C@H](O)[C@@H]2C | inactive | inactive | inactive | inactive | inactive | inactive | 
2 |  | COC(=O)[C@H]1CCC(=O)N1Cc1cc(OC)c2c(OC)cc3cc(OCc4ccccc4)ccc3c2c1 | inactive | inactive | inactive | inactive | inactive | inactive | 
3 |  | CO[C@@]12OC(=O)C(C)=C1C[C@@]1(C)[C@H](C(=O)C=C[C@@H]1C)[C@@H]2O | inactive | inactive | inactive | inactive | inactive | inactive | 
4 |  | COC(=O)[C@@H](C)c1cc2c(cc1O)C(=O)C=CC2(C)C | inactive | inactive | inactive | inactive | inactive | inactive | 50.6%
5 |  | CO[C@]12C=C3C(=O)C=C[C@H](C)[C@@]3(C)CC1=C(C)C(=O)O2 | inactive | inactive | inactive | inactive | inactive | inactive | 36.1%
6 |  | CC(=O)O[C@H]1[C@H]2O[C@H]2C2=CC(=O)[C@]3(C[C@]2(C)[C@H]1C)O[C@]3(C)C=O | inactive | inactive | inactive | inactive | inactive | inactive | 
7 | 4 µM | COc1cc(/C=C/C(=O)CC(=O)/C=C/c2ccc(O)c(OC)c2)ccc1O [CURCUMIN] |  |  |  |  |  |  | 
8 |  | CC1=C2C[C@@]3(C)C(=C[C@]2(O)OC1=O)C(=O)C=C[C@@H]3C | inactive | inactive | inactive | inactive | inactive | inactive | 29.4%
9 |  | CC(=O)O[C@H]1[C@@H]2O[C@H]2[C@H]2C[C@@]3(O)OC[C@@]4(C)O[C@]43C[C@]2(C)[C@H]1C | inactive | inactive | inactive | inactive | inactive | inactive | 

Reference: ChEMBL document CHEMBL4130509, “Sesquiterpenes from the Endophyte Glomerella cingulata” (J Nat Prod, 2017)
